pEC50: −log10 of the molar value.
What was measured:
HL-60(TB) = experiment: Cytotoxicity against human HL-60(TB) cells after 48 hrs by SRB assay; type: functional; conditions: HL-60, 48 h; for CC50: read-out: LC50 (the source's name)
Method in brief: (§1)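 NCI-60 five-dose screen at 10−8 to 10−4 M. Cells were plated at 5,000–40,000/well in RPMI 1640 with 5% FBS and 2 mM L-glutamine, then preincubated 24 h, and time-zero plates were TCA-fixed. Compound was added from DMSO stocks and exposed 48 h at 37 °C. Cells were TCA-fixed, SRB-stained, and read at 515 nm. LC50 is the concentration halving the cell population through cell death.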

RPMI-8226 = experiment: Cytotoxicity against human RPMI8226 cells after 48 hrs by SRB assay; type: functional; conditions: RPMI-8226, 48 h; for CC50: read-out: LC50 (the source's name); method in brief: as §1
A549 = experiment: Cytotoxicity against human A549 cells after 48 hrs by SRB assay; type: functional; conditions: A549, 48 h; for CC50: read-out: LC50 (the source's name); method in brief: as §1
HOP-92 = experiment: Cytotoxicity against human HOP92 cells after 48 hrs by SRB assay; type: functional; conditions: HOP-92, 48 h; for CC50: read-out: LC50 (the source's name); method in brief: as §1
NCI-H226 = experiment: Cytotoxicity against human NCI-H226 cells after 48 hrs by SRB assay; type: functional; conditions: NCI-H226, 48 h; for CC50: read-out: LC50 (the source's name); method in brief: as §1
NCI-H460 = experiment: Cytotoxicity against human NCI-H460 cells after 48 hrs by SRB assay; type: functional; conditions: NCI-H460, 48 h; for CC50: read-out: LC50 (the source's name); method in brief: as §1
NCI-H522 = experiment: Cytotoxicity against human NCI-H522 cells after 48 hrs by SRB assay; type: functional; conditions: NCI-H522, 48 h; for CC50: read-out: LC50 (the source's name); method in brief: as §1
HCT-116 = experiment: Cytotoxicity against human HCT116 cells after 48 hrs by SRB assay; type: functional; conditions: HCT-116, 48 h; for CC50: read-out: LC50 (the source's name); method in brief: as §1
HT-29 = experiment: Cytotoxicity against human HT-29 cells after 48 hrs by SRB assay; type: functional; conditions: HT-29, 48 h; for CC50: read-out: LC50 (the source's name); method in brief: as §1
SF-539 = experiment: Cytotoxicity against human SF539 cells after 48 hrs by SRB assay; type: functional; conditions: SF-539, 48 h; for CC50: read-out: LC50 (the source's name); method in brief: as §1
U-251 = experiment: Cytotoxicity against human U251 cells after 48 hrs by SRB assay; type: functional; conditions: U-251, 48 h; for CC50: read-out: LC50 (the source's name)
Method in brief: (§2)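 NCI-60 screen: cells grown in RPMI 1640 with 5% FBS and 2 mM L-glutamine, plated at 5,000–40,000 cells/well by doubling time, and preincubated 24 h at 37 °C before drug. Drug was diluted from DMSO stock and given at five concentrations, 10−4 to 10−8 M, for 48 h. Cells fixed with cold TCA, SRB stained, OD read at 515 nm against time-zero and vehicle plates. LC50 taken as the concentration that halves cell population through cell death.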

MDA-MB-435 = experiment: Cytotoxicity against human MDA-MB-435 cells after 48 hrs by SRB assay; type: functional; conditions: MDA-MB-435, 48 h; for CC50: read-out: LC50 (the source's name); method in brief: as §1
SK-MEL-28 = experiment: Cytotoxicity against human SK-MEL-28 cells after 48 hrs by SRB assay; type: functional; conditions: SK-MEL-28, 48 h; for CC50: read-out: LC50 (the source's name); method in brief: as §1
SK-MEL-5 = experiment: Cytotoxicity against human SK-MEL-5 cells after 48 hrs by SRB assay; type: functional; conditions: SK-MEL-5, 48 h; for CC50: read-out: LC50 (the source's name); method in brief: as §1
OVCAR-3 = experiment: Cytotoxicity against human OVCAR3 cells after 48 hrs by SRB assay; type: functional; conditions: OVCAR-3, 48 h; for CC50: read-out: LC50 (the source's name); method in brief: as §1
[1] = Cytotoxicity against human NCI-ADR-RES cells after 48 hrs by SRB assay; type: functional; conditions: for CC50: read-out: LC50 (the source's name); method in brief: as §1
CAKI-1 = experiment: Cytotoxicity against human Caki1 cells after 48 hrs by SRB assay; type: functional; conditions: CAKI-1, 48 h; for CC50: read-out: LC50 (the source's name); method in brief: as §1
DU-145 = experiment: Cytotoxicity against human DU145 cells after 48 hrs by SRB assay; type: functional; conditions: DU-145, 48 h; method in brief: as §1
MCF7 = experiment: Cytotoxicity against human MCF7 cells after 48 hrs by SRB assay; type: functional; conditions: MCF7, 48 h; for CC50: read-out: LC50 (the source's name)
Method in brief: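 NCI-60 screen: cells in RPMI 1640 with 5% FBS and 2 mM L-glutamine, preincubated 24 h at 37 °C. Compound was then added for 48 h at five concentrations (10−4 to 10−8 M). Cells were fixed with cold TCA and stained with 0.4% SRB in 1% acetic acid, and OD read at 515 nm. GI50 is the concentration halving net protein increase versus control.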

MDA-MB-231 = experiment: Cytotoxicity against human MDA-MB-231 cells after 48 hrs by SRB assay; type: functional; conditions: MDA-MB-231, 48 h; method in brief: as §1
[2] = Cytotoxicity against human Hs 578T cells after 48 hrs by SRB assay; type: functional; conditions: for CC50: read-out: LC50 (the source's name); method in brief: as §1
BT-549 = experiment: Cytotoxicity against human BT549 cells after 48 hrs by SRB assay; type: functional; conditions: BT-549, 48 h; method in brief: as §1
T47D = experiment: Cytotoxicity against human T47D cells after 48 hrs by SRB assay; type: functional; conditions: for CC50: read-out: LC50 (the source's name); method in brief: as §2
[3] = Antileukemic activity against human M9-ENL1 cells after 24 hrs by annexin V/7-AAD staining-based flow cytometric analysis; type: functional, cell-based
Method in brief: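 M9-ENL1 cells in alpha-MEM with 5% human plasma, 20% FBS, SCF, IL-3, IL-7 and FLT3. Drug came from a DMSO stock diluted in PBS (≤0.5% DMSO final), for 24 h over 0.5-10 μM. Cells negative for both annexin V and 7-AAD were taken as non-apoptotic and normalized to vehicle. EC50 read from dose-response curves, triplicate.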

[4] = Antileukemic activity against human AML02 cells after 24 hrs by annexin V/7-AAD staining-based flow cytometric analysis; type: functional, cell-based
Method in brief: (§3)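 Primary AML specimens from consenting donors, isolated by Ficoll-Paque gradient and sometimes cryopreserved. Cells were held 1 h in serum-free IMDM with 20% BIT 9500, LDL and β-mercaptoethanol before drug (DMSO stock diluted in PBS, ≤0.5% DMSO final). Exposure was 24 h over 0.5-10 μM. Annexin V/7-AAD double-negative cells, normalized to vehicle, gave the EC50. Run in triplicate.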

[5] = Antileukemic activity against human AML04 cells after 24 hrs by annexin V/7-AAD staining-based flow cytometric analysis; type: functional, cell-based; method in brief: as §3
[6] = Cytotoxicity against hematopoietic progenitor cells isolated from human umbilical cord blood by annexin V staining-based flow cytometric analysis; type: cell-based
Method in brief: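 Cord-blood mononuclear cells from Ficoll-Paque were plated in serum-free medium, with drug from a DMSO stock (≤0.5% DMSO final). Cells were stained for CD34, CD45 and annexin V. The non-apoptotic fraction (annexin V-negative within the CD34+CD45dim compartment) was normalized to vehicle, and EC50 was fitted where possible. Triplicate.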

HOP-62 = experiment: Cytotoxicity against human HOP62 cells after 48 hrs by SRB assay; type: functional; conditions: HOP-62, 48 h; method in brief: as §1
[7] = Antileukemic activity against human AML03 cells after 24 hrs by annexin V/7-AAD staining-based flow cytometric analysis; type: functional, cell-based; method in brief: as §3

Compound: C=C1C(=O)O[C@H]2[C@H]1CC/C(COC(=O)NCCCCCNC(=O)OC/C1=C/CC[C@@]3(C)O[C@H]3[C@H]3OC(=O)C(=C)[C@@H]3CC1)=C\CC[C@@]1(C)O[C@@H]21
- GI50 (HL-60(TB)): 310 nM
- CC50 (HL-60(TB)): > 100000 nM
- GI50 (RPMI-8226): 780 nM
- CC50 (RPMI-8226): > 100000 nM
- GI50 (A549): 14900 nM
- CC50 (A549): 71700 nM
- GI50 (HOP-92): 1300 nM
- CC50 (HOP-92): 8610 nM
- GI50 (NCI-H226): 2560 nM
- CC50 (NCI-H226): 30900 nM
- GI50 (NCI-H460): 4340 nM
- CC50 (NCI-H460): 50700 nM
- GI50 (NCI-H522): 220 nM
- CC50 (NCI-H522): 880 nM
- GI50 (HCT-116): 540 nM
- CC50 (HCT-116): 4560 nM
- GI50 (HT-29): 510 nM
- CC50 (HT-29): 4850 nM
- GI50 (SF-539): 1920 nM
- CC50 (SF-539): 12700 nM
- GI50 (U-251): 3510 nM
- CC50 (U-251): 51500 nM
- GI50 (MDA-MB-435): 1510 nM
- CC50 (MDA-MB-435): 7300 nM
- GI50 (SK-MEL-28): 1580 nM
- CC50 (SK-MEL-28): 12600 nM
- GI50 (SK-MEL-5): 3190 nM
- CC50 (SK-MEL-5): 37000 nM
- GI50 (OVCAR-3): 760 nM
- CC50 (OVCAR-3): 5070 nM
- GI50 [1]: 70000 nM
- CC50 [1]: > 100000 nM
- GI50 (CAKI-1): 16100 nM
- CC50 (CAKI-1): 68100 nM
- GI50 (DU-145): 3060 nM
- LC50 (concentration killing half the cells) (DU-145): 32600 nM
- GI50 (MCF7): 390 nM
- CC50 (MCF7): 6200 nM
- GI50 (MDA-MB-231): 1470 nM
- LC50 (MDA-MB-231): 6400 nM
- GI50 [2]: 2910 nM
- CC50 [2]: > 100000 nM
- GI50 (BT-549): 1000 nM
- LC50 (BT-549): 4960 nM
- GI50 (T47D): 1600 nM
- CC50 (T47D): > 100000 nM
- pEC50 [3]: 6.24
- pEC50 [4]: 6.05
- pEC50 [5]: 5.46
- pEC50 [6]: < 5.00

Compound: C=C1C(=O)O[C@H]2[C@H]1CC/C(COC(=O)NCCCCCCCCNC(=O)OC/C1=C/CC[C@@]3(C)O[C@H]3[C@H]3OC(=O)C(=C)[C@@H]3CC1)=C\CC[C@@]1(C)O[C@@H]21
- GI50 (HL-60(TB)): 260 nM
- CC50 (HL-60(TB)): > 100000 nM
- GI50 (RPMI-8226): 250 nM
- CC50 (RPMI-8226): > 100000 nM
- GI50 (A549): 1700 nM
- CC50 (A549): 7260 nM
- GI50 (HOP-62): 1530 nM
- CC50 (HOP-62; read-out: LC50 (the source's name)): 7950 nM
- GI50 (HOP-92): 170 nM
- CC50 (HOP-92): 2290 nM
- GI50 (NCI-H226): 1810 nM
- CC50 (NCI-H226): 21100 nM
- GI50 (NCI-H460): 1750 nM
- CC50 (NCI-H460): 9020 nM
- GI50 (NCI-H522): 180 nM
- CC50 (NCI-H522): 890 nM
- GI50 (HCT-116): 190 nM
- CC50 (HCT-116): 830 nM
- GI50 (HT-29): 220 nM
- CC50 (HT-29): 2270 nM
- GI50 (SF-539): 230 nM
- CC50 (SF-539): 2260 nM
- GI50 (U-251): 570 nM
- CC50 (U-251): 5130 nM
- GI50 (MDA-MB-435): 240 nM
- CC50 (MDA-MB-435): 3740 nM
- GI50 (SK-MEL-28): 200 nM
- CC50 (SK-MEL-28): 2120 nM
- GI50 (SK-MEL-5): 1210 nM
- CC50 (SK-MEL-5): 5530 nM
- GI50 (OVCAR-3): 330 nM
- CC50 (OVCAR-3): 3320 nM
- GI50 [1]: 3910 nM
- CC50 [1]: 82000 nM
- GI50 (CAKI-1): 650 nM
- CC50 (CAKI-1): 4790 nM
- GI50 (DU-145): 1100 nM
- LC50 (concentration killing half the cells) (DU-145): 4810 nM
- GI50 (MCF7): 220 nM
- CC50 (MCF7): 4300 nM
- GI50 (MDA-MB-231): 200 nM
- LC50 (MDA-MB-231): 1240 nM
- GI50 [2]: 1170 nM
- CC50 [2]: > 100000 nM
- GI50 (BT-549): 250 nM
- LC50 (BT-549): 3570 nM
- GI50 (T47D): 320 nM
- CC50 (T47D): > 100000 nM
- pEC50 [3]: 5.70
- pEC50 [4]: 5.92
- pEC50 [7]: 5.54
- pEC50 [5]: 5.43
- pEC50 [6]: < 5.00
